Laboratory results taken from PMC7670640 (Pharmacology Research & Perspectives, 2020).

Columns and labels:
[1] = Single ascending dose part; type: in vivo, human; conditions: for AUC / Cmax / Tmax / half-life: human, plasma, oral
Summary of the method: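 Healthy men received a single oral dose of test compound after a moderate-fat meal (~600 calories, ~30% from fat). Plasma was taken from ~2 mL whole blood and assayed by HPLC-MS/MS. Cmax, tmax, AUC0-∞, AUC0-24 and terminal half-life came from standard noncompartmental analysis. Dose proportionality was assessed with a power model and ANOVA.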

[2] = Lowest observed adverse effect level in dogs; type: in vivo
[3] = Single ascending dose part; type: in vivo, human
Summary of the method: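 Healthy men in an interlocking two-cohort, four-period crossover. Each period was randomized 3:1 (6 active, 2 placebo); each participant received three ascending single oral doses and one placebo, each after a moderate-fat meal (~600 calories, ~30% fat). Two sentinel participants per period were dosed first, with a 24-h safety review before the rest. Monitoring covered AEs, vitals, ECGs, labs, physical exams, and GI/hepatobiliary abnormalities. AEs were MedDRA-coded and summarized descriptively.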

HIV‐1 subtypes = assay: Inhibition across HIV‐1 subtypes; conditions: background statement, no reference given
[4] = Part 1, across all drug doses in the 20 participants

C=C(C)[C@@H]1CC[C@]2(NCCN3CCS(=O)(=O)CC3)CC[C@]3(C)[C@H](CC[C@@H]4[C@@]5(C)CC=C(C6=CC[C@@](CF)(C(=O)O)CC6)C(C)(C)[C@@H]5CC[C@]43C)[C@@H]12 [GSK3640254]
dose‐proportionality of Cmax and AUC ([1]; 1‐ to 700‐mg single dose range): approximately dose‐proportional increase in exposure
AUC ([1]; 1 mg): 57 ng·h/mL
Cmax ([1]; 1 mg): 5 ng/mL
Tmax ([1]; 1 mg, tmax, median (range), single dose 1 mg, N = 6): 3.5 h
AUC ([1]; 3 mg): 329 ng·h/mL
Cmax ([1]; 3 mg): 14 ng/mL
half-life ([1]; 3 mg, t1/2, geometric mean (%CVb), single dose 3 mg, N = 6): 20.5 h
Tmax ([1]; 3 mg, tmax, median (range), single dose 3 mg, N = 6): 4.5 h
AUC ([1]; 10 mg): 1230 ng·h/mL
Cmax ([1]; 10 mg): 47 ng/mL
Tmax ([1]; 10 mg, tmax, median (range), single dose 10 mg, N = 6): 3.5 h
AUC ([1]; 30 mg): 2990 ng·h/mL
Cmax ([1]; 30 mg): 130 ng/mL
Tmax ([1]; 30 mg, tmax, median (range), single dose 30 mg, N = 6): 4 h
AUC ([1]; 100 mg): 8540 ng·h/mL
Cmax ([1]; 100 mg): 372 ng/mL
Tmax ([1]; 100 mg, tmax, median (range), single dose 100 mg, N = 6): 3.8 h
AUC ([1]; 200 mg): 15000 ng·h/mL
Cmax ([1]; 200 mg): 579 ng/mL
Tmax ([1]; 200 mg, tmax, median (range), single dose 200 mg, N = 6): 3 h
AUC ([1]; 400 mg): 43000 ng·h/mL
Cmax ([1]; 400 mg): 1880 ng/mL
Tmax ([1]; 400 mg, tmax, median (range), single dose 400 mg, N = 6): 3.3 h
AUC ([1]; 700 mg): 39700 ng·h/mL
Cmax ([1]; 700 mg): 1720 ng/mL
Tmax ([1]; 700 mg, tmax, median (range), single dose 700 mg, N = 6): 3.3 h
half-life ([1]; estimated half‐life, single‐ and multiple‐dose administration after a moderate‐calorie and ‐fat breakfast): 21.2 to 28.4 h
half-life ([1]; half‐life, abstract summary of the FTIH study): ~24 h
half-life ([1]; mean half‐life, 10‐ to 700‐mg single doses): ~24 h
Tmax ([1]; median tmax, after administration, range across doses): 3 to 4.5 h
change in exposure from 400 to 700 mg ([1]; single dose): no increase in exposure from 400 to 700 mg
time detectable in plasma ([1]; single dose 1 and 3 mg): up to 48 hours
time detectable in plasma ([1]; single dose 10‐700 mg): up to 96 hours
maximum recommended starting dose [MRSD] based on lowest observed adverse effect level in dogs ([2]; calculated from dog level of 1 mg/kg): approximately 3.2 mg
lowest observed adverse effect level ([2]; dogs, absence of a NOAEL in dogs): 1 mg/kg
most common AEs: contact dermatitis, number of events [3, 4]: five
most common AEs: diarrhea, number of events [3, 4]: four
most common AEs: dizziness, number of events [3, 4]: four
most common AEs: headache, number of events [3, 4]: eight
most common AEs: nasopharyngitis, number of events [3, 4]: three
participants reporting GI AEs ([3]; Part 1, eleven GI AEs in six participants): 30%
adverse drug reactions, number ([3]; across both parts of the study (total includes placebo periods per Table 3)): 12
trends in laboratory values or vital sign parameters ([3]; across doses in either part of the study): no clinically significant trends in laboratory values or vital sign parameters
deaths or serious AEs ([3]; single and multiple ascending doses): no deaths or serious AEs were reported
Adverse event: Any event ([3]; single dose 1 mg (N = 6)): 3 (50) n (%)
Adverse event: Contact dermatitis ([3]; single dose 1 mg (N = 6)): 1 (17) n (%)
Adverse event: Cough ([3]; single dose 1 mg (N = 6)): 0 n (%)
Adverse event: Diarrhea ([3]; single dose 1 mg (N = 6)): 0 n (%)
Adverse event: Dizziness ([3]; single dose 1 mg (N = 6)): 1 (17) n (%)
Adverse event: Gastrointestinal disorders ([3]; single dose 1 mg (N = 6)): 1 (17) n (%)
Adverse event: Headache ([3]; single dose 1 mg (N = 6)): 1 (17) n (%)
Adverse event: Increased transaminases ([3]; single dose 1 mg (N = 6)): 0 n (%)
Adverse event: Nasal obstruction ([3]; single dose 1 mg (N = 6)): 0 n (%)
Adverse event: Nasopharyngitis ([3]; single dose 1 mg (N = 6)): 0 n (%)
Adverse event: Nightmare ([3]; single dose 1 mg (N = 6)): 0 n (%)
Adverse event: Viral infection ([3]; single dose 1 mg (N = 6)): 0 n (%)
Adverse event: Vomiting ([3]; single dose 1 mg (N = 6)): 0 n (%)
Adverse event: Any event ([3]; single dose 3 mg (N = 6)): 2 (33) n (%)
Adverse event: Contact dermatitis ([3]; single dose 3 mg (N = 6)): 1 (17) n (%)
Adverse event: Cough ([3]; single dose 3 mg (N = 6)): 0 n (%)
Adverse event: Diarrhea ([3]; single dose 3 mg (N = 6)): 0 n (%)
Adverse event: Dizziness ([3]; single dose 3 mg (N = 6)): 1 (17) n (%)
Adverse event: Gastrointestinal disorders ([3]; single dose 3 mg (N = 6)): 0 n (%)
Adverse event: Headache ([3]; single dose 3 mg (N = 6)): 0 n (%)
Adverse event: Increased transaminases ([3]; single dose 3 mg (N = 6)): 0 n (%)
Adverse event: Nasal obstruction ([3]; single dose 3 mg (N = 6)): 0 n (%)
Adverse event: Nasopharyngitis ([3]; single dose 3 mg (N = 6)): 0 n (%)
Adverse event: Nightmare ([3]; single dose 3 mg (N = 6)): 1 (17) n (%)
Adverse event: Viral infection ([3]; single dose 3 mg (N = 6)): 0 n (%)
Adverse event: Vomiting ([3]; single dose 3 mg (N = 6)): 0 n (%)
Adverse event: Any event ([3]; single dose 10 mg (N = 6)): 4 (67) n (%)
Adverse event: Contact dermatitis ([3]; single dose 10 mg (N = 6)): 1 (17) n (%)
Adverse event: Cough ([3]; single dose 10 mg (N = 6)): 1 (17) n (%)
Adverse event: Diarrhea ([3]; single dose 10 mg (N = 6)): 1 (17) n (%)
Adverse event: Dizziness ([3]; single dose 10 mg (N = 6)): 1 (17) n (%)
Adverse event: Gastrointestinal disorders ([3]; single dose 10 mg (N = 6)): 1 (17) n (%)
Adverse event: Headache ([3]; single dose 10 mg (N = 6)): 1 (17) n (%)
Adverse event: Increased transaminases ([3]; single dose 10 mg (N = 6)): 0 n (%)
Adverse event: Nasal obstruction ([3]; single dose 10 mg (N = 6)): 1 (17) n (%)
Adverse event: Nasopharyngitis ([3]; single dose 10 mg (N = 6)): 1 (17) n (%)
Adverse event: Nightmare ([3]; single dose 10 mg (N = 6)): 0 n (%)
Adverse event: Viral infection ([3]; single dose 10 mg (N = 6)): 1 (17) n (%)
Adverse event: Vomiting ([3]; single dose 10 mg (N = 6)): 0 n (%)
Adverse event: Any event ([3]; single dose 30 mg (N = 6)): 3 (50) n (%)
Adverse event: Contact dermatitis ([3]; single dose 30 mg (N = 6)): 0 n (%)
Adverse event: Cough ([3]; single dose 30 mg (N = 6)): 0 n (%)
Adverse event: Diarrhea ([3]; single dose 30 mg (N = 6)): 1 (17) n (%)
Adverse event: Dizziness ([3]; single dose 30 mg (N = 6)): 0 n (%)
Adverse event: Gastrointestinal disorders ([3]; single dose 30 mg (N = 6)): 1 (17) n (%)
Adverse event: Headache ([3]; single dose 30 mg (N = 6)): 1 (17) n (%)
Adverse event: Increased transaminases ([3]; single dose 30 mg (N = 6)): 0 n (%)
Adverse event: Nasal obstruction ([3]; single dose 30 mg (N = 6)): 0 n (%)
Adverse event: Nasopharyngitis ([3]; single dose 30 mg (N = 6)): 0 n (%)
Adverse event: Nightmare ([3]; single dose 30 mg (N = 6)): 0 n (%)
Adverse event: Viral infection ([3]; single dose 30 mg (N = 6)): 0 n (%)
Adverse event: Vomiting ([3]; single dose 30 mg (N = 6)): 0 n (%)
Adverse event: Any event ([3]; single dose 100 mg (N = 6)): 3 (50) n (%)
Adverse event: Contact dermatitis ([3]; single dose 100 mg (N = 6)): 0 n (%)
Adverse event: Cough ([3]; single dose 100 mg (N = 6)): 1 (17) n (%)
Adverse event: Diarrhea ([3]; single dose 100 mg (N = 6)): 2 (33) n (%)
Adverse event: Dizziness ([3]; single dose 100 mg (N = 6)): 0 n (%)
Adverse event: Gastrointestinal disorders ([3]; single dose 100 mg (N = 6)): 2 (33) n (%)
Adverse event: Headache ([3]; single dose 100 mg (N = 6)): 2 (33) n (%)
Adverse event: Increased transaminases ([3]; single dose 100 mg (N = 6)): 0 n (%)
Adverse event: Nasal obstruction ([3]; single dose 100 mg (N = 6)): 0 n (%)
Adverse event: Nasopharyngitis ([3]; single dose 100 mg (N = 6)): 1 (17) n (%)
Adverse event: Nightmare ([3]; single dose 100 mg (N = 6)): 0 n (%)
Adverse event: Viral infection ([3]; single dose 100 mg (N = 6)): 1 (17) n (%)
Adverse event: Vomiting ([3]; single dose 100 mg (N = 6)): 2 (33) n (%)
Adverse event: Any event ([3]; single dose 200 mg (N = 6)): 4 (67) n (%)
Adverse event: Contact dermatitis ([3]; single dose 200 mg (N = 6)): 1 (17) n (%)
Adverse event: Cough ([3]; single dose 200 mg (N = 6)): 0 n (%)
Adverse event: Diarrhea ([3]; single dose 200 mg (N = 6)): 0 n (%)
Adverse event: Dizziness ([3]; single dose 200 mg (N = 6)): 0 n (%)
Adverse event: Gastrointestinal disorders ([3]; single dose 200 mg (N = 6)): 0 n (%)
Adverse event: Headache ([3]; single dose 200 mg (N = 6)): 1 (17) n (%)
Adverse event: Increased transaminases ([3]; single dose 200 mg (N = 6)): 1 (17) n (%)
Adverse event: Nasal obstruction ([3]; single dose 200 mg (N = 6)): 0 n (%)
Adverse event: Nasopharyngitis ([3]; single dose 200 mg (N = 6)): 0 n (%)
Adverse event: Nightmare ([3]; single dose 200 mg (N = 6)): 0 n (%)
Adverse event: Viral infection ([3]; single dose 200 mg (N = 6)): 0 n (%)
Adverse event: Vomiting ([3]; single dose 200 mg (N = 6)): 0 n (%)
Adverse event: Any event ([3]; single dose 400 mg (N = 6)): 4 (67) n (%)
Adverse event: Contact dermatitis ([3]; single dose 400 mg (N = 6)): 1 (17) n (%)
Adverse event: Cough ([3]; single dose 400 mg (N = 6)): 0 n (%)
Adverse event: Diarrhea ([3]; single dose 400 mg (N = 6)): 0 n (%)
Adverse event: Dizziness ([3]; single dose 400 mg (N = 6)): 0 n (%)
Adverse event: Gastrointestinal disorders ([3]; single dose 400 mg (N = 6)): 1 (17) n (%)
Adverse event: Headache ([3]; single dose 400 mg (N = 6)): 2 (33) n (%)
Adverse event: Increased transaminases ([3]; single dose 400 mg (N = 6)): 0 n (%)
Adverse event: Nasal obstruction ([3]; single dose 400 mg (N = 6)): 0 n (%)
Adverse event: Nasopharyngitis ([3]; single dose 400 mg (N = 6)): 1 (17) n (%)
Adverse event: Nightmare ([3]; single dose 400 mg (N = 6)): 0 n (%)
Adverse event: Viral infection ([3]; single dose 400 mg (N = 6)): 0 n (%)
Adverse event: Vomiting ([3]; single dose 400 mg (N = 6)): 0 n (%)
Adverse event: Any event ([3]; single dose 700 mg (N = 6)): 1 (17) n (%)
Adverse event: Contact dermatitis ([3]; single dose 700 mg (N = 6)): 0 n (%)
Adverse event: Cough ([3]; single dose 700 mg (N = 6)): 0 n (%)
Adverse event: Diarrhea ([3]; single dose 700 mg (N = 6)): 0 n (%)
Adverse event: Dizziness ([3]; single dose 700 mg (N = 6)): 1 (17) n (%)
Adverse event: Gastrointestinal disorders ([3]; single dose 700 mg (N = 6)): 0 n (%)
Adverse event: Headache ([3]; single dose 700 mg (N = 6)): 0 n (%)
Adverse event: Increased transaminases ([3]; single dose 700 mg (N = 6)): 0 n (%)
Adverse event: Nasal obstruction ([3]; single dose 700 mg (N = 6)): 0 n (%)
Adverse event: Nasopharyngitis ([3]; single dose 700 mg (N = 6)): 0 n (%)
Adverse event: Nightmare ([3]; single dose 700 mg (N = 6)): 0 n (%)
Adverse event: Viral infection ([3]; single dose 700 mg (N = 6)): 0 n (%)
Adverse event: Vomiting ([3]; single dose 700 mg (N = 6)): 0 n (%)
inhibition across HIV‐1 subtypes (HIV‐1 subtypes): broad‐spectrum inhibition across various HIV‐1 subtypes
